Measurements pooled from the literature.
Compare with care: the assays were run in different laboratories.
KIT D816V: Mast/stem cell growth factor receptor Kit (KIT, Homo sapiens, UniProt P10721, D816V)
KIT: Mast/stem cell growth factor receptor Kit (KIT, Homo sapiens, UniProt P10721)
KIT autoinhibited: Mast/stem cell growth factor receptor Kit, autoinhibited (KIT, Homo sapiens, UniProt P10721)
KIT V559D: Mast/stem cell growth factor receptor Kit (KIT, Homo sapiens, UniProt P10721, V559D)
KIT L576P: Mast/stem cell growth factor receptor Kit (KIT, Homo sapiens, UniProt P10721, L576P)
KIT A829P: Mast/stem cell growth factor receptor Kit (KIT, Homo sapiens, UniProt P10721, A829P)
KIT D816H: Mast/stem cell growth factor receptor Kit (KIT, Homo sapiens, UniProt P10721, D816H)

| SMILES | target | read-out | technique | tested at | remaining binding [%] |
| --- | --- | --- | --- | --- | --- |
| O=C(c1ccc(Nc2ncc(Cl)c(-c3ccc(Cl)s3)n2)cc1)N1CCC(N2CCCC2)CC1 | KIT D816V | binding | competition with immobilised ligand | 1 µM | 17 |
| CN(C)c1ncc(F)c(-c2cnn3ncccc23)n1 | KIT | binding |  | 1 µM | 100 |
| C=CC(=O)N1CCC(C(=O)NCC(=O)N2CCN(c3nc(-c4cnc(N)nc4C(F)F)nc(N4CCOCC4)n3)CC2)CC1 | KIT autoinhibited | binding | competition with immobilised ligand | 1 µM | 35 |
| O=C(c1ccc(Nc2nccc(-c3cc4ccccc4s3)n2)cc1)N1CCC(N2CCCC2)CC1 | KIT | binding | competition with immobilised ligand | 1 µM | 53 |
| CO[C@H]1CC[C@H](CNc2ccc(S(=O)(=O)NC(=O)c3ccc(N4CCN(CC5=C(c6ccc(Cl)cc6)CC(C)(C)CC5)CC4)cc3Oc3cnc4[nH]ccc4c3)cc2[N+](=O)[O-])CC1 | KIT D816V | cell-free assay | competition with immobilised ligand | 1 µM | 100 |
| O=C(NCC1CCOCC1)c1n[nH]cc1NC(=O)c1c(F)cccc1F | KIT V559D | binding | competition with immobilised ligand | 1 µM | 100 |
| c1cncc(-c2cccc(Nc3nccc(NC4CCCCC4)n3)c2)c1 | KIT L576P | binding | competition with immobilised ligand | 10 µM | 0 |
| CN([C@@H]1CCc2c(CC(=O)O)c3ccccc3n2C1)S(=O)(=O)c1ccc(F)cc1 | Mast/stem cell growth factor receptor Kit (KIT, Homo sapiens, UniProt P10721, T670I/V559D) | cell-free assay | competition with immobilised ligand | 1 µM | 100 |
| COc1cnc(Nc2cccc(S(N)(=O)=O)c2)nc1N1CCN(c2ccccc2)C(=O)C1 | KIT A829P | binding | competition with immobilised ligand | 1 µM | 68 |
| CN(C)c1nccc(-c2cnc3ncccn23)n1 | KIT | binding |  | 1 µM | 69 |
| C[C@@H](c1cccc(C#N)c1)n1cc(Cl)cc(C(N)=O)c1=N | KIT V559D | cell-free assay | competition with immobilised ligand | 1 µM | 93 |
| CN(C)c1nccc(-c2cnn3ncccc23)n1 | KIT L576P | binding |  | 1 µM | 100 |
| CNC(=O)[C@@H]1CC[C@@H](n2c(-c3ccc4cnccc4c3)nc3ccc(C(=O)NCc4cccc(C(N)=O)c4)cc32)C1 | KIT D816H | binding | competition with immobilised ligand | 1 µM | 100 |
| N[C@@H]1CCN(c2nccc(-c3cnn4ncccc34)n2)C1 | KIT V559D | binding |  | 1 µM | 100 |
| O=C(NCCCN1CCOCC1)c1ccc(Nc2ncc(Cl)c(-c3ccc(Cl)s3)n2)cc1 | KIT D816V | binding | competition with immobilised ligand | 1 µM | 26 |
| COc1cc(-c2cn(C3CCc4c(F)cccc4N(CC(F)(F)F)C3=O)nn2)ccc1-n1cnc(C)c1 (stereo not drawn) | KIT L576P | cell-free assay | competition with immobilised ligand | 1 µM | 100 |
| CN(c1nccc(-c2cnn3ncccc23)n1)C1CC1 | KIT D816H | binding |  | 1 µM | 83 |
| O=C(Nc1c[nH]nc1C(=O)NC1CCNCC1)c1cc(F)cc(F)c1 | Mast/stem cell growth factor receptor Kit (KIT, Homo sapiens, UniProt P10721, V559D/V654A) | binding | competition with immobilised ligand | 1 µM | 100 |
| O=C(O)[C@H]1[C@H](Cn2nnc3ccccc3c2=O)CC[C@@H]1C(=O)c1ccc(OCCC2CCOCC2)cc1 | KIT A829P | cell-free assay | competition with immobilised ligand | 1 µM | 84 |
| F[C@@H]1CCN(c2nccc(-c3cnn4ncccc34)n2)C1 | KIT D816H | binding |  | 1 µM | 85 |
| N#CC1(c2ccccn2)CCN(Cc2cc(C(=O)N3CCCC3)c(=O)n3ccccc23)CC1 | KIT A829P | cell-free assay | competition with immobilised ligand | 1 µM | 50 |
| Nc1ncc2c(n1)-c1c([nH]c3ccc(C#CC4CC4)cc13)CCCC2 | KIT autoinhibited | binding | competition with immobilised ligand | 1 µM | 86 |
| C[C@@H]1CCN(c2nccc(-c3cnn4ncccc34)n2)C1 | KIT autoinhibited | binding |  | 1 µM | 87 |
| CC1=C(C#N)[C@@H](c2ccc3[nH]nc(C)c3c2)C(C#N)=C(c2ccc(Cl)cc2)N1 | KIT D816H | cell-free assay | competition with immobilised ligand | 1 µM | 84.3 |
